# Source: PubChem BioAssay
# Calls of active or inactive are those of the source.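 Rule for the calls, unless noted: active = GFP response above 150% of the DMSO level; inconclusive = fewer than 70 events counted for a yeast strain; inactive = the rest.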
# What was measured:
# [1] = hit retest on RPL19A-GFP reporter strain – cell-based, S. cerevisiae, flow cytometry, cherry picks, mother/daughter gates, confirmation (AID 2270;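 active = GFP response below 50% of the DMSO control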); details: 3 h, at 10 µM, stronger effect = lower value, 100 = same GFP as DMSO wells
# [2] = yeast TOR pathway reporter LAP4-GFP change – cell-based, cherry picks, flow cytometry, mother/daughter gates, confirmation (AID 2271;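 active = GFP response above 150% of the DMSO control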;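 note: ratio of sample to DMSO plate mean so 100% equals DMSO level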); details: S. cerevisiae LAP4-GFP strain, 3 h, at 10 µM, stronger effect = higher value, 100 means same as DMSO control
# How it was run: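 Measured by: GFP by flow cytometry. Test system: GFP-fusion yeast strain. Input: yeast cells seeded at OD600 of 0.2. Timing: 30 °C, 3 h compound incubation, rotating. Buffer or medium: synthetic complete medium for yeast. Benchmarks: DMSO-only negative wells, rapamycin 400 ng/mL positive wells. Compound: 10 µM single dose.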
# [3] = TOR pathway reporter MEP2-GFP, retest of hits – S. cerevisiae, flow cytometry GFP, cherry picks, confirmation (AID 2272;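 active = GFP response above 150% of the DMSO control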;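 note: ratio of well signal to plate DMSO mean so 100% equals DMSO level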); details: S. cerevisiae MEP2-GFP strain, 3 h, at 10 µM, stronger effect = higher value
# [4] = yeast AGP1-GFP fluorescence change, single-dose – cell-based, flow cytometry, S. cerevisiae, cherry picks, confirmation (AID 2273);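 note: median GFP channel fluorescence over the whole cell population gate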; details: S. cerevisiae AGP1-GFP strain, 3 h, at 10 µM
# [5] = TOR pathway CIT2 reporter hit retest – S. cerevisiae, GFP fusion, cherry picks, mother/daughter gates, confirmation (AID 2274); details: S. cerevisiae CIT2-GFP strain, flow cytometry, 3 h, at 10 µM, stronger effect = higher value
# [6] = measured here: daughter cell gate
# [7] = measured here: mother cell gate
# [8] = measured here: daughter cell gate response
# [9] = measured here: mother cell gate response
Structure (SMILES),GFP response vs DMSO [1],"GFP response vs DMSO [1, 6] [%]","GFP response vs DMSO [1, 7] [%]",GFP response relative to DMSO [2],"GFP response relative to DMSO [2, 8] [%]","GFP response relative to DMSO [2, 9] [%]",GFP response vs DMSO [3],"GFP response, % of DMSO [4]","GFP response, % of DMSO [5]","GFP response, % of DMSO [5, 6] [%]","GFP response, % of DMSO [5, 7] [%]"
O=c1cc(-c2c(F)c(F)c(F)c(F)c2F)oc2c(F)c(F)c(F)c(F)c12,105% (inactive),101,101,145% (inactive),120,145,131% (inactive),113% (inactive),132% (inactive),119,118
Cc1ccc(N(C(=O)CNC(=O)c2ccco2)C(C(=O)NC2CCCC2)c2cccnc2)cc1C (centres undefined),104% (inactive),100,108,95.7% (inactive),95.9,95.2,99% (inactive),105% (inactive),102% (inactive),99.2,102
O=C(Nc1ccc(F)cc1)c1cc2cc(Cl)ccc2[nH]1,97% (inactive),96.9,96.2,101% (inactive),97.6,94,100% (inactive),102% (inactive),99.7% (inactive),–,92.6
CCCS(=O)(=O)N1CCC(C(=O)c2cccc(C(F)(F)F)c2)CC1,98.8% (inactive),97,98.2,101% (inactive),98.7,102,100% (inactive),97.8% (inactive),91.3% (inactive),93.2,89.1
O=C(COc1ccc(F)cc1Cl)Nc1nc(-c2ccccn2)cs1,98% (inactive),94.7,97.1,132% (inactive),132,137,110% (inactive),98.8% (inactive),94.4% (inactive),97.6,89.3
CCS(=O)(=O)N1N=C(c2ccc(NS(C)(=O)=O)cc2)CC1c1ccccc1 (centres undefined),99.8% (inactive),98.4,99,101% (inactive),104,99.5,108% (inactive),106% (inactive),101% (inactive),103,103
O=C(c1ccc([N+](=O)[O-])o1)N(Cc1nnc(-c2ccccc2Cl)o1)C1CC1,99.4% (inactive),100,99.5,98.2% (inactive),99.1,98.4,99% (inactive),101% (inactive),98.8% (inactive),101,96.8
Cc1ccn2c(NC3CCCCC3)c(-c3cccc(-c4cccc(Cl)c4)c3)nc2c1,95% (inactive),92.1,95.8,110% (inactive),102,112,108% (inactive),92.5% (inactive),93.5% (inactive),98.3,88.6
CSc1ccc(/C=C/C(=O)c2c(O)cc(C)oc2=O)cc1,105% (inactive),106,103,131% (inactive),125,135,120% (inactive),96.3% (inactive),–,–,–
Cc1nnc(N2C(=O)c3cccc4cccc(c34)C2=O)s1,94.9% (inactive),93.3,94.4,96.5% (inactive),94.4,96.4,106% (inactive),100% (inactive),101% (inactive),101,102
CCOC(=O)C(N)CSC1CC(=O)N(c2ccc(C(=O)OC)cc2)C1=O (centres undefined),98% (inactive),98.4,98.7,102% (inactive),102,101,100% (inactive),98.1% (inactive),98.3% (inactive),99.1,97.3
COc1ccc(-c2ccc(CCC(=O)O)o2)cc1,97% (inactive),95.1,96.1,126% (inactive),122,126,102% (inactive),86.3% (inactive),101% (inactive),97.2,101
O=C(Nc1c(-c2ccccc2)nc2ccccn12)c1ccco1,100% (inactive),102,99.8,99.2% (inactive),94.4,96.1,98.3% (inactive),98.9% (inactive),103% (inactive),–,106
O=C(c1ccccc1F)N1CCN(c2cccc(C(F)(F)F)c2)CC1,98.2% (inactive),97.6,96.5,97.7% (inactive),101,96.4,108% (inactive),106% (inactive),95.8% (inactive),97.6,94.9
CCCc1[nH]nc2c1C(c1ccc(OC(=O)N3CCOCC3)cc1)C(C#N)=C(N)O2 (centres undefined),98.2% (inactive),97.1,96.4,97.9% (inactive),94.4,94,100% (inactive),102% (inactive),101% (inactive),–,–
COc1ccccc1NC(=O)c1ccc(N)cc1,98% (inactive),98,98.1,100% (inactive),102,100,99.5% (inactive),98.7% (inactive),102% (inactive),104,101
